# PMC9064899 (The FEBS journal, 2021)
# Changes are numbered by the printed parent chain.
# Columns and labels:
# [1] = biological target: T1, UBIAD1 N102S (Homo sapiens, UniProt Q9Y5Z9, N102S); assay: Cell-based UBIAD1 functional assay
# T1 sequence (Q9Y5Z9 1-338 N102S): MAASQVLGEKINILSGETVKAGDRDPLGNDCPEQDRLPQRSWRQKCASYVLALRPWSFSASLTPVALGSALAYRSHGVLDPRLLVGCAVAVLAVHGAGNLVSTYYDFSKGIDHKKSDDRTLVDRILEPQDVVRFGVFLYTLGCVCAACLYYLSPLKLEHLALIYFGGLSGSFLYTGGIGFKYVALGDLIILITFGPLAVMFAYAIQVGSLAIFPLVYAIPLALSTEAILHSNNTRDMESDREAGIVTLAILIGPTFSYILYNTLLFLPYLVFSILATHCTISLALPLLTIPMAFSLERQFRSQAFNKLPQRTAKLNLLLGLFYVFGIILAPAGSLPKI
# Procedure, shortened: (§1)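 Wild-type or mutant human UBIAD1 in pCI-neo was transiently transfected into Ubiad1-knockout FIXgla-PC/HEK293 cells (DMEM/F12, 10% FBS). […] After 24 h, carboxylated FIXgla-PC in the medium was measured by ELISA. Activity was normalized to wild type (100%), and EC50 came from a curve fit. Mean ± SD, n=3 independent experiments.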
# [2] = biological target: T2, UBIAD1 G186R (Homo sapiens, UniProt Q9Y5Z9, G186R); assay: Cell-based UBIAD1 functional assay
# T2 sequence (Q9Y5Z9 1-338 G186R): T1 sequence (Q9Y5Z9 1-338 N102S) with S102N, G186R
# Procedure, shortened: as §1
structure (smiles),measurement,setting,value
"CC1=CC(=O)c2ccccc2C1=O [vitamin K3, menadione]",EC50,[1],3.9 ± 0.3 nM
same,Vitamin K-dependent carboxylation Activity ± SD,"[1]; N102S, 1 μM vitamin K3",98.2 ± 3%
same,increase of EC50 value of vitamin K3 vs wild-type,[2]; G186R vs WT,60 fold
same,Vitamin K-dependent carboxylation Activity ± SD,"[2]; G186R, 1 μM vitamin K3",57.1 ± 1.1%
